High-throughput results: PubChem BioAssay, The Scripps Research Institute Molecular Screening Center
Most compounds without a hit are left out; they make up all but 3.3% or so of the library.
PRMT1 inh = PRMT1 (human) inhibition, primary screen; recombinant PRMT1, activity-based probe fluorescence polarization; inhibition, % at 2.79 µM; hit rate 1.3% among 370,000; AID 652257;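 active means inhibition above about 21% made by adding two undisclosed values, limit read from the data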
SIAE primary = inhibitors of human sialic acid acetylesterase SIAE; SIAE FP-Rh probe binding, fluorescence polarization; inhibition, % at 9.66 µM; hit rate 0.69% among 370,000; AID 1053197;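 active means inhibition above a cutoff: mean of compounds within the control limits plus 3 SD of those, cut at about 17% in these data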;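 further: 0% = plate median of compound wells and 100% = probe without SIAE protein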
MBD2 inh = blocks human MBD2 binding to methylated DNA; Q9UBB5; TR-FRET, MBD2 binding to methylated oligonucleotide; inhibition, % at 4.4 µM; hit rate 0.31% among 370,000; in the data active means inhibition above about 13%
TDP2 inh = TDP2 (human) inhibition, absorbance primary screen | O95551 | recombinant TDP2, T5PNP hydrolysis, p-nitrophenol absorbance 415 nm | inhibition, % at 12.8 µM | hit rate 0.34% among 370,000 | AID 720702;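 active means inhibition above the mean of all tested compounds plus 3 SD, set per campaign, cut at about 25% in these data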;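 further: 0% = DMSO with enzyme and 100% = buffer with substrate but no TDP2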
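Test system: Human TDP2 enzyme | Reagent: 5 mM T5PNP | Compound dosing: 12.8 µM single point, 1% DMSO | Incubation: Enzyme reaction with compound for 2 h at 37 °C | Technique: p-Nitrophenol epi absorbance | Read-out: % inhibition relative to enzyme-containing and enzyme-free wells | Benchmarks: High control without enzyme, low control DMSO plus TDP2 | Replicates: Singlicate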
LEDGF integ inh = blocks HIV-1 LEDGF/p75-dependent DNA integration; TR-FRET IN-LEDGF/p75 DNA integration, Eu/Cy5; inhibition, % at 3.7 µM; hit rate 0.64% among 370,000; AID 743269;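 active means inhibition above the screen-wide mean plus 3 SD, cut at about 13% in these data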;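 further: signal is the Cy5 over europium emission ratio at 671 and 618 nm; 0% = plate median of compound wells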
UHRF1 MBD2 ctr = UHRF1 methyl-DNA binding inhibition | AID 687016 | Q96T88 | UHRF1 binding to methylated oligo, TR-FRET | inhibition, % at 4.4 µM | hit rate 0.75% among 370,000; in the data active means inhibition above about 21%;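 further: UHRF1 SRA domain binding a hemimethylated CpG hairpin DNA probe; 0% = median of test compound wells and 100% = reference inhibitor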
* hit, by the source's call.

For O=C(NNC(=S)NCc1ccc(Cl)cc1)c1ccc(Br)o1 the results were PRMT1 inh 7.1, SIAE primary -3.7, MBD2 inh 1.1, TDP2 inh -3.3, LEDGF integ inh -4.1 and UHRF1 MBD2 ctr 0.9.
CN1CCN(CCCCOc2ccc(F)cc2)CC1 was read as PRMT1 inh -3.9, SIAE primary 3.7, MBD2 inh 12.0, TDP2 inh 8.9, LEDGF integ inh 3.8 and UHRF1 MBD2 ctr 21.8*.
For CC(=O)Nc1cccc(C(=O)O)n1 the results were PRMT1 inh 0.0, SIAE primary 0.4, MBD2 inh -1.9, TDP2 inh -2.1, LEDGF integ inh -1.6 and UHRF1 MBD2 ctr 0.6.
Screening COC(=O)CC1NCCc2cc(OC)c(OC)cc21 (stereo not given) returned PRMT1 inh 5.4, SIAE primary 1.8, MBD2 inh 0.4, TDP2 inh -14.8, LEDGF integ inh -0.8 and UHRF1 MBD2 ctr 33.5*.
`CCOC(=O)[C@]12CCCC3=C1N(CCC3)C(=O)[C@@H](CC(=O)NCc1cccc3ccccc13)C2` gave PRMT1 inh 3.4, SIAE primary -5.5, MBD2 inh -1.2, TDP2 inh -5.2, LEDGF integ inh 4.1 and UHRF1 MBD2 ctr 1.5.
Screening CCCCC(=O)/C=C/n1c(=S)oc2ccccc21 returned PRMT1 inh 11.7, SIAE primary -0.7, MBD2 inh 8.5, TDP2 inh 3.5, LEDGF integ inh -1.7 and UHRF1 MBD2 ctr 22.7*.
COc1cccc(Oc2ccc(OC)cc2C(=O)O)c1 was read as PRMT1 inh 2.5, SIAE primary 1.2, MBD2 inh 6.2, TDP2 inh 3.2, LEDGF integ inh 0.8 and UHRF1 MBD2 ctr 26.0*.
Screening CCCCCCCCN1C(=O)[C@@H](CC(=O)NCC23CC4CC(CC(C4)C2)C3)C[C@@]2(C(=O)OC)C1=C[C@H](C(C)C)O[C@@H]2C1CC1 returned PRMT1 inh -0.5, SIAE primary 1.6, MBD2 inh -1.4, TDP2 inh 5.3, LEDGF integ inh -1.3 and UHRF1 MBD2 ctr -1.3.
`CC(C)(C)c1ccc(S(=O)(=O)N2CCCC(C(=O)NCCN3CCC(Cc4ccccc4)CC3)C2)cc1` (stereo not given) gave PRMT1 inh 3.4, SIAE primary -0.9, MBD2 inh 0.7, TDP2 inh 4.5, LEDGF integ inh -5.4 and UHRF1 MBD2 ctr 0.4.
Screening Cc1c(CC(=O)O)c(=O)oc2cc3oc4c(c3cc12)CCCC4 returned PRMT1 inh -2.0, SIAE primary 1.9, MBD2 inh -0.3, TDP2 inh 0.7, LEDGF integ inh -2.1 and UHRF1 MBD2 ctr 25.6*.
CC(C)CC(C(=O)O)N1C(=O)C2C3CC(C2C1=O)C1C(c2ccccc2)c2sc(=O)[nH]c2SC31 (stereo not given) was read as PRMT1 inh 18.9, SIAE primary 5.5, MBD2 inh -0.2, TDP2 inh -1.6, LEDGF integ inh 5.7 and UHRF1 MBD2 ctr -1.2.
Nc1ccc2c(c1)C(=O)Cc1ccccc1S2 was read as PRMT1 inh 5.4, SIAE primary -1.5, MBD2 inh 1.4, TDP2 inh -5.9, LEDGF integ inh 0.2 and UHRF1 MBD2 ctr 49.4*.
Screening COc1ccc(NC(=O)n2nc(OC(=O)c3cccs3)cc2N)cc1 returned PRMT1 inh 24.3*, SIAE primary -0.6, MBD2 inh 3.2, TDP2 inh -2.7, LEDGF integ inh -1.7 and UHRF1 MBD2 ctr -0.8.
O=C(CSc1nc2ccccc2nc1N1CCCCC1)N1CCN(S(=O)(=O)c2ccccc2)CC1 was read as PRMT1 inh 6.5, SIAE primary -0.7, MBD2 inh 2.6, TDP2 inh -9.8, LEDGF integ inh -1.6 and UHRF1 MBD2 ctr -0.2.
`O=C(c1ccco1)[C@@H]1[C@@H]2C(=O)N(c3ccccc3)C(=O)[C@@H]2C2c3ccccc3C=CN21` (stereo not given in full) gave PRMT1 inh 14.9, SIAE primary -1.9, MBD2 inh -6.5, TDP2 inh 43.1*, LEDGF integ inh 12.4 and UHRF1 MBD2 ctr -4.6.
